Assay outcomes deposited in PubChem BioAssay by several laboratories.
WT yeast gro inh = growth inhibition of WT strain, primary screen, mitochondrial fusion inhibitor project, WT and mutant strains, chemical genetic; AID 1362, 2008; inhibition, % at 10 µM; mitochondrial fusion phenotypic screen; hit rate 2.1% among 190,000; in the data active means inhibition above about 58%; tested in S. cerevisiae
Efflux pump mplx = inhibitors of Candida efflux pumps in yeast, primary screen, S. cerevisiae, Nile Red, multiplex | S. cerevisiae Candida pump triplex | hit rate 0.44% among 330,000 | inhibition, % at 10 µM;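 active means plate passing quality check with inhibition over a set limit, or well fluorescence over plate mean plus 4 SD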;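 further: Nile Red retained in pooled yeast measured as flow cytometry median fluorescence; 0% = buffer negative control and 100% = Enniatin B positive control; higher means more Nile Red kept so more efflux inhibition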
Mot1-301 SUMO = yeast Mot1-301 growth rescue at high temperature, primary screen, SUMOylation pathway inhibitor project, S. cerevisiae, ATP luminescence, 38.5C | S. cerevisiae Mot1-301 growth rescue; percent above DMSO median, 100 means doubled | AID 2716, 2010 | growth rescue, % at 18.8 µM | hit rate 1% among 320,000;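 active means every valid replicate shows activation above 250% relative to neutral control wells; inactive means the rest, any valid replicate at or below 250%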;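 further: OY570 slx delta 5 strain wells were the positive control but not used for scaling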
Beta cell apopt = inhibitors of cytokine-induced beta cell apoptosis, primary screen, luminescence; INS-1E cytokine-induced death, ATP luminescence, 48 h; percent of positive-control rescue, neutral wells zero; protection from apoptosis, % (concentration not given with the values); hit rate 0.8% among 300,000; AID 435005, 2010;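 active means Every replicate reaches about 75%, or at least half do and their mean reaches it too, limit read from the data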;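 further: 0% = cytokine-treated negative control wells and 100% = positive control rescue; higher means more ATP so stronger rescue from cytokine killing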
T cruzi repl = inhibitors of intracellular T. cruzi growth, primary screen, luminescence, NIH3T3 host cells. T. cruzi beta-gal in NIH3T3, 90 h. inhibition, % (test concentration not listed). hit rate 1.4% among 300,000. AID 1885, 2009;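 active means mean inhibition across valid replicates above about 55%, limit read from the data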;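 further: signal also drops with host cell toxicity which is not excluded here; 0% = plate median of DMSO wells and 100% = zero luminescence signal; higher percent means less beta-gal luminescence so fewer parasites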
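assay system = mouse NIH/3T3 fibroblasts infected with β-gal-expressing T. cruzi Tulahuen C4 | input = 5,000 NIH/3T3 host cells per well | buffer or medium = DMEM plus 2% FBS | timing = 3 h host attachment, then at least 90 h co-culture | measured by = GalScreen luminescence, 60 min | evaluation = luminescence reflecting intracellular parasite burden, expressed as percent inhibition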
CSC inhib = cancer stem cell viability inhibitors, primary screen, luminescence | hit rate 1.1% among 300,000 | cancer stem cell-like cells viability | AID 2717, 2010 | inhibition, % at 7.5 µM; in the data active means inhibition above about 75%; tested in HMLE shEcad cells
Cmpd fluor yeast = counter-screen for efflux pump inhibitors: compound fluorescence. fluorescence ratio to DMSO, % at 10 µM. S. cerevisiae AD/pABC3, flow cytometry. hit rate 4% among 1,700. shares compounds with Efflux pump mplx;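 active means fluorescence ratio to DMSO above its plate's cutoff, the plate mean ratio plus 5 SD, cut at about 210% in these data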;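 further: unstained yeast with no Nile Red so the signal is compound autofluorescence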
Mdr1 pump inh = inhibitors of Candida albicans Mdr1 efflux, confirmation, flow cytometry, singleplex, Cherry Pick1 set; S. cerevisiae AD/CaMDR1, Nile Red efflux; inhibition, % at 10 µM; shares compounds with Efflux pump mplx; hit rate 1% among 1,700; in the data active means inhibition above about 26%;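 further: 0% = DMSO vehicle and 100% = reference inhibitor; higher means more Nile Red retained so more efflux inhibition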
Cdr2 pump inh = inhibitors of Candida albicans Cdr2 efflux pump, confirmation, S. cerevisiae AD/CaCDR2, flow cytometry, cherry pick 1, singleplex; Nile Red retention; AID 588520, 2011; Nile Red retention ratio vs DMSO, % at 10 µM; shares compounds with Efflux pump mplx; hit rate 4% among 1,700; in the data active means Nile Red retention ratio vs DMSO above about 190%;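 further: higher ratio means more blocking of Cdr2 efflux of the dye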
Cdr1 pump inh = inhibitors of Candida albicans Cdr1 efflux pump, confirmation, S. cerevisiae AD/CaCDR1, flow cytometry, cherry pick 1, singleplex | Nile Red efflux | inhibition, % at 10 µM | shares compounds with Efflux pump mplx | hit rate 1% among 1,700;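 active means inhibition above the screen-wide mean plus twice its standard deviation, cut at about 32% in these data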
* hit, by the source's call; i = inactive; / = no result given. Compounds with a hit are over-represented: about 4.8% of the library has one in this group of screens.

SMILES	WT yeast gro inh	Efflux pump mplx	Mot1-301 SUMO	Beta cell apopt	T cruzi repl	CSC inhib	Cmpd fluor yeast	Mdr1 pump inh	Cdr2 pump inh	Cdr1 pump inh
O=C(CS(=O)(=O)c1ccccc1)Nc1nc(-c2ccccc2)cs1	19	0	i	1	9	0	/	/	/	/
Cc1ccc(-c2cc(C(=O)Nc3ccc(S(=O)(=O)Nc4ncccn4)cc3)c3ccccc3n2)cc1	-14	8.2*	2	0	-14	-25	101	0	83	0
CCCCc1c(C)nc2nc(SCc3ccc(Cl)cc3)[nH]n2c1=O	/	0	6	-1	2	23	/	/	/	/
COc1ccc(S(=O)(=O)N(C)C[C@H]2Oc3c(NC(=O)Nc4ccc(C(F)(F)F)cc4)cccc3C(=O)N([C@H](C)CO)C[C@@H]2C)cc1	/	34*	-10	13	/	50	104	0	114	0
COc1cc(/C=C/c2cccc[n+]2C)ccc1OCC(=O)Nc1ccccc1C	/	0	-4	0	-14	0	/	/	/	/
COc1ccc(OC)c(Nc2nc3nonc3nc2N2CCCCC2)c1	1	6.7*	-28	2	-1	1	91	0	112	0
COc1cccc(CNCc2ccc(OC)cc2OC)c1	/	0	0	/	-9	6	/	/	/	/
CNCc1ccccc1OCC(=O)Nc1ccccc1	-10	8.2*	10	-3	0	2	106	0	106	0
CCN(CC(=O)NC1CCS(=O)(=O)C1)S(=O)(=O)c1ccc(C)cc1C (stereo not given)	-7	0	-6	0	0	-1	/	/	/	/
COc1ccc(Nc2nc(N)c(C(=O)c3ccc(F)cc3)s2)cc1	/	12*	20	3	8	62	98	0	96	0
O=C(O)/C=C/c1cn(-c2ccccc2)nc1-c1ccc(-c2ccc([N+](=O)[O-])cc2)o1	/	0.9*	-8	-8	2	36	129	0	121	0
Cc1c(NC(=O)C(C)Sc2nc(N)cc(=O)[nH]2)c(=O)n(-c2ccccc2)n1C (stereo not given)	/	0	-23	-10	/	-17	/	/	/	/
O=C(Oc1ccccc1/C=C\C(=O)c1cc2ccccc2o1)c1ccccc1	34	16*	8	-2	1	60	103	0	100	0
Cc1ccccc1-n1ncc2c1CC(C)(C)CC2NC(=O)c1cn[nH]c1C (stereo not given)	/	0	/	/	-5	/	/	/	/	/
COC(=O)c1ccccc1NC1OC(=O)c2ccccc21 (stereo not given)	-6	91*	19	-2	0	8	101	0	94	0
O=C(Cn1c2ccc(F)cc2c2nc3n(c(=O)c21)CCS3)NCC1CCCO1 (stereo not given)	/	0	161	-10	-1	0	/	/	/	/
O=C(N1CCOCC1)N1CCN(S(=O)(=O)c2cccc([N+](=O)[O-])c2)CC1	/	1.8*	-11	-6	-10	13	104	0	96	0
CCn1cc(C(=O)O)c(=O)c2cnc(N3CCN(C(=S)NC(=O)c4ccccc4)CC3)nc21	/	0.8*	870	-2	0	1	93	0	98	0
CC(C)(CN1CCC(Cc2ccccc2)CC1)NS(=O)(=O)c1ccccc1	/	0	/	/	30	/	/	/	/	/
CCCc1nnc2c(N(C)S(=O)(=O)c3ccc(C)cc3)nc3ccccc3n12	-14	0	-10	-4	15	/	/	/	/	/
CCC(NC(=S)NCc1ccc(F)cc1)c1ccccc1 (stereo not given)	/	0	2	-3	-15	-7	/	/	/	/
C[C@H](CO)N1C[C@H](C)[C@@H](CN(C)S(=O)(=O)c2cccs2)Oc2c(NC(=O)Nc3ccc4c(c3)OCO4)cccc2C1=O	/	0	-7	1	/	/	102	0	116	0
CC(=O)Nc1ccc(C(=O)OCC(=O)c2ccc(F)cc2)cc1	10	32*	-4	-3	1	1	97	0	106	0
c1ccc(C(c2ccccc2)c2noc(CN3CCC(c4ccncc4)CC3)n2)cc1	23	5.2*	4	-8	61*	31	85	0	87	0
Cc1cc(C(=O)N/N=C/c2ccc3c(c2)OCO3)c(C)o1	6	0	-15	/	-13	15	/	/	/	/
SMILES	WT yeast gro inh	Efflux pump mplx	Mot1-301 SUMO	Beta cell apopt	T cruzi repl	CSC inhib	Cmpd fluor yeast	Mdr1 pump inh	Cdr2 pump inh	Cdr1 pump inh
CC1CCc2c(sc3nc(C(C)(C)C)nc(N4CCN(C(=O)CCl)CC4)c23)C1 (stereo not given)	/	0.6*	139	98*	43	63	111	0	121	0
Cc1sc(NC(=O)c2ccco2)c(C(c2cccnc2)N2CCN(CCO)CC2)c1C (stereo not given)	-7	0	37	-1	33	-10	/	/	/	/
Oc1ccc(Cl)cc1C=Nc1ccc2c3c(cccc13)CC2	-6	4.4*	-8	2	1	4	87	0	97	0
O=C1c2cc(Cl)ccc2OC2(CCNCC2)C12CC(c1ccc(Cl)cc1)=NO2 (stereo not given)	/	/	-15	6	2	1	121	1	114	0
O=C(O)CSc1ccnc2cc(Cl)ccc12	/	0	-1	6	0	-13	/	/	/	/
O=C(/C=C/c1ccc2c(c1)OCO2)NCCCN1CCOCC1	0	11*	-11	-7	-13	-14	98	0	100	0
COc1ccccc1NC(=S)N(CCc1c(C)[nH]c2ccccc12)Cc1cccs1	24	0	-8	-2	22	18	/	/	/	/
CS(=O)(=O)Nc1ccc(C(=O)N2CCCCC2)cc1	11	0	8	0	-14	-7	/	/	/	/
Cc1ccc(C)c2sc(N3CCN(C(=O)c4ccc([N+](=O)[O-])o4)CC3)nc12	/	0	9	19	51	24	/	/	/	/
COc1cccc2sc(Nc3nnc(-c4cccs4)o3)nc12	33	0.7*	1	68	65*	63	94	0	91	0
